Results as given in the EternaBench riboswitch data.

What was measured:
[1] = test system: MS2 coat protein; test: apparent Kd, MS2 coat protein; higher = weaker binding; RNA-MaP array; theophylline 2 mM where present
Procedure, shortened: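 Designs on Illumina sequencing-chip clusters, transcribed by stalled E. coli RNA polymerase, were exposed to SNAP-549-labelled MS2 coat protein in doubling steps from 0.7 or 1.5 nM up to 3 µM, without and then with constant ligand. The buffer held 100 mM Tris-HCl pH 7.5, 80 mM KCl, 4 mM MgCl2, BSA, DTT, yeast tRNA and Tween-20. Apparent Kd values are medians of filtered per-cluster binding-curve fits to green signal normalised to red-channel RNA signal and control-cluster median Fmax.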

[2] = test system: MS2 coat protein; test: apparent Kd, MS2 coat protein; higher = weaker binding; RNA-MaP array
Procedure, shortened: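 Designed RNAs were transcribed on an Illumina sequencing chip from sequenced DNA templates. They were incubated at room temperature with fluorescently labeled MS2 coat protein at 1.5 nM to 3 μM, for 0.8–1.5 h at the lowest to 10–20 min at the highest concentrations, in Tris-HCl pH 7.5 buffer with KCl, MgCl2, BSA, DTT, tRNA and Tween20, with or without input ligand. Apparent Kd is the median of per-cluster binding-curve fits. Designs measured on fewer than 10 clusters were excluded.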

[3] = designed as: OFF switch for theophylline, no ligand
[4] = ligand present: theophylline, designed as: OFF switch for theophylline
[5] = designed as: ON switch for theophylline, no ligand
[6] = ligand present: theophylline, designed as: ON switch for theophylline
[7] = designed as: ON switch for flavin mononucleotide, no ligand
[8] = ligand present: flavin mononucleotide, designed as: ON switch for flavin mononucleotide
[9] = designed as: OFF switch for flavin mononucleotide, no ligand
[10] = ligand present: flavin mononucleotide, designed as: OFF switch for flavin mononucleotide

Sequence | apparent Kd [1, 3] [nM] | apparent Kd [1, 4] [nM] | apparent Kd [1, 5] [nM] | apparent Kd [1, 6] [nM] | further results
UUAUAUAUACAUGAGGAUCACCCAUGUGAUACCAGCCUGGAAACAGGCCCUUGGCAGCACAAAUACUCCAGAAAAUAUAAUAAAU | 26.7 | 199 |  |  | 
ACAUGAGGAUCACCCAUGUCUGCCUCGGAUACCAGCGGAAGAAAACGCCCUUGGCAGCCGAACAUGAGGAUCACCCAUGUAGGCU |  |  | 48.2 | 56.8 | 
UUUUUCGCGUUUGAUACCAGCAGAGUUGUUCUGGUCUGGUACAUGAGGAUCACCCAUGUCUGCCCUUGGCAGCAAACGGGAGAAG | 11.5 | 14.7 |  |  | 
ACAUGAGGAUCACCCAUGUUCCUCGCCGAUACCAGUGAAGAAGAACGCCCUUGGCAGCGGAAAGAAUAUUUUGGAGAUGAGAUAU | 204 | 270 |  |  | 
CCUGCGUUUCUUUUCUUUCGCAGGAAUGAUACCAGUAGGGAAACCUACCCUUGGCAGCAUGGGACAUGAGGAUCACCCAUGUUAU |  |  | 350 | 55.1 | 
AGCGGAACGGAAGGGUCCCGAAAUUGUGAUACCAGCCUUGAAUCCGGCCCUUGGCAGCACAUGAGGAUCACCCAUGUACUGCGGU | 13 | 45 |  |  | 
AAUAACAUGAGGAUCACCCAUGUAAAAGAUACCAGAGUGAUGAUCCUCCCUUGGCAGCUUAAUAACGCUAUUGAUUACAAUAGCG |  |  | 46.4 | 108 | 
AAGGUGAUCCCAGAUACCAGCUCAACAUGAGGAUCACCCAUGUACGGGACGAAAGUCCCGGGCCCUUGGCAGCUGGGUUGCCAAG |  |  | 193 | 123 | 
AUCGUACCUGGUGAUACCAGCAAGUGAUUAUAACAUGAGGAUCACCCAUGUAAUCAGUGAUGCCCUUGGCAGCAUAAUCGGUACA |  |  | 26.3 | 21.3 | 
CAUGGGUGGGUGCUGCCACCCAUUGGUGAUACCAGCAUCGAAAGAUGCCCUUGGCAGCACCAACAUGAGGAUCACCCAUGUAAUA |  |  | 118 | 320 | 
AAUUUGUCGGGUGAUACCAGCCUCGGCGCAUCUCGCGCUGAACAUGAGGAUCACCCAUGUGGCCCUUGGCAGCACAUGACAAAUC |  |  | 554 | 37.3 | 
GCAUGCGAUACCGAUACCAGCUACUCCAUGGCGCUCCACAUGAGGAUCACCCAUGUAAAUAGCCCUUGGCAGCGGUAUUGAGAUG | 22.7 | 315 |  |  | 
AGUGUUAUAACUGAUACCAGACUUUUGCUUAUACAUGAGGAUCACCCAUGUAAAAUGGUUGUCCCUUGGCAGCAGAAGUUACACA |  |  | 69.1 | 327 | 
AUGUCGUUGAAUAUAGCGGCUUGGUGUGAUACCAGAAUGAUCUAAUUCCCUUGGCAGCAUUACAUGAGGAUCACCCAUGUUUAGG |  |  | 25.2 | 29.2 | 
GAGGAUCAAGUAGAUACCAGCACAUGAGGAUCACCCAUGUAAUGGUGUCCCUCAAGAACGUGCCCUUGGCAGCUACUAUCAAAAU | 16.3 | 16.3 |  |  | 
UGUAACAUGAGGAUCACCCAUGUGAGUGAUACCAGAUUAGUAUUAGUCCCUUGGCAGCACAUUGGGCGAGUGUAUAGUCUAUGCG |  |  | 154 |  | 
AUAUGAUCAUGUGAUACCAGAAAUGGUAUUCCUCGCUGGAUUACAUGAGGAUCACCCAUGUUCCCUUGGCAGCAUAUGAUCAUAU | 21.4 | 269 |  |  | 
ACAUGAGGAUCACCCAUGUUCCUCAUUGAUACCAGUGAAUUUAGACGCCCUUGGCAGCGAGUUUUUUUAGAAGAAGUUUUUUUUU | 782 | 1070 |  |  | 
AGAUUACAUGUUUUAAUACGGAAAACUGAUACCAGUGUAUCUAUUCACCCUUGGCAGCAGCAACAUGAGGAUCACCCAUGUAUUA |  |  | 19.2 | 19.2 | 
UCAUGAAAGUCAGGAUAUGGCCACAUGAGGAUCACCCAUGUUUGCUUUAUCGAGCGAAACUGAGACCAGAAGGGACGGACAUUC |  |  |  |  | apparent Kd [2, 7]: 20.8 nM; apparent Kd [2, 8]: 11.1 nM
GAGCGCAGUUUACAACAUACUAACACAGAUACCAGAAAUUUUAUGUUCCCUUGGCAGCUGACAACAUGAGGAUCACCCAUGUGCU |  |  |  |  | apparent Kd [2, 3]: 17.1 nM; apparent Kd [2, 4]: 17.7 nM
CGCCCGAAAGGAUAUACAUGAGGAUCACCCAUGUUUCUAGCAAAAUGACCCUCAAUUCGUAGAAGGUUCCGAGU |  |  |  |  | apparent Kd [2, 9]: 32.6 nM; apparent Kd [2, 10]: 36.1 nM
UGGGAUAGCCAGAAGGUGGAAGCAACAACUGUCCAAGGAUAUGGUUGUUAUAAGGCAUCACACAUGAGGAUCACCCAUGUUAAU |  |  |  |  | apparent Kd [2, 7]: 83.2 nM; apparent Kd [2, 8]: 35.2 nM
GCCAAAAUACCCGAUACCAGUAUUAAUAGCACAACCUCACACAUGAGGAUCACCCAUGUAUACCCUUGGCAGCGGCCUAACAUAA |  |  |  |  | apparent Kd [2, 3]: 36.9 nM; apparent Kd [2, 4]: 102 nM
UACAUUAUAGAGAAGGAUUACUCACACAUGAGGAUCACCCAUGUGUCCAUCAUGGCUGUAGGUUAAUAGGAUAUCUUAGAAGUG |  |  |  |  | apparent Kd [2, 9]: 64.1 nM; apparent Kd [2, 10]: 155 nM
CCAUGGAGGACUGAGGAUAUUCGCAUAAGCACAUGAGGAUCACCCAUGUCAGAAAUAAAUCUCUAGAAGAAGGCAGCGCUAAGACA |  |  |  |  | apparent Kd [2, 7]: 12.9 nM; apparent Kd [2, 8]: 13.2 nM
